# Data published in ChEMBL document CHEMBL4689842, “EUbOPEN Chemogenomics Library wave 1” (2021).
# Tested on: U2OS
# Assay: Multiplex assay against U2OS
# Assay type: toxicity, cell-based
# Settings: human
# Summary of the method: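 Live cells were stained at seeding with Hoechst33342, BioTracker Green Microtubule Cytoskeleton Dye, MitoTracker Red and Annexin V Alexa Fluor 680, then imaged on a CQ1 microscope at 37°C and 5% CO2 after compound addition. CellPathfinder machine-learning gating split cells into Hoechst high-intensity objects or normal cells. Normal cells were split into healthy, pyknosed or fragmented nuclei, and pyknosed cells into mitotic or apoptotic. Tubulin, mitochondrial-mass and membrane-permeability phenotypes are per cents of healthy-nucleus cells.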
# [1] = 12 h, 1 µM, compound concentration 1 uM, replicate 1
# [2] = 12 h, 1 µM, compound concentration 1 uM, replicate 2
# [3] = 12 h, 10 µM, compound concentration 10 uM, replicate 1
# [4] = 12 h, 10 µM, compound concentration 10 uM, replicate 2
# [5] = 24 h, 1 µM, compound concentration 1 uM, replicate 1
# [6] = 24 h, 1 µM, compound concentration 1 uM, replicate 2
# [7] = 24 h, 10 µM, compound concentration 10 uM, replicate 1
# [8] = 24 h, 10 µM, compound concentration 10 uM, replicate 2
# [9] = 48 h, 1 µM, compound concentration 1 uM, replicate 1
# [10] = 48 h, 1 µM, compound concentration 1 uM, replicate 2
# [11] = 48 h, 10 µM, compound concentration 10 uM, replicate 1
# [12] = 48 h, 10 µM, compound concentration 10 uM, replicate 2
structure (smiles),measurement,setting,value
C=CC(=O)Nc1cccc(Sc2nc(Nc3ccc(N4CCN(C)CC4)cc3)ncc2Cl)c1,Population Apoptotic (%),[1],99%
same,Population Fragmented Nuclei (%),[1],5%
same,Population Healthy Nuclei (%),[1],3%
same,Population Hoechst High Intensity Objects (%),[1],10%
same,Population Membrane Permeable-Phenotype (%),[1],100%
same,Population Mitochondria Different-Phenotype (%),[1],100%
same,Population Mitotic Cells (%),[1],0%
same,Population Normal (%),[1],89%
same,Population Pyknosed Nuclei (%),[1],91%
same,Population Tubulin-Different-Phenotype (%),[1],100%
same,Total Cell Count,[1],197
same,Population Apoptotic (%),[2],95%
same,Population Fragmented Nuclei (%),[2],16%
same,Population Healthy Nuclei (%),[2],11%
same,Population Hoechst High Intensity Objects (%),[2],14%
same,Population Mitotic Cells (%),[2],5%
same,Population Normal (%),[2],85%
same,Population Pyknosed Nuclei (%),[2],71%
same,Total Cell Count,[2],119
same,Population Apoptotic (%),[3],28%
same,Population Fragmented Nuclei (%),[3],5%
same,Population Healthy Nuclei (%),[3],83%
same,Population Hoechst High Intensity Objects (%),[3],1%
same,Population Membrane Permeable-Phenotype (%),[3],32%
same,Population Mitochondria Different-Phenotype (%),[3],11%
same,Population Mitotic Cells (%),[3],71%
same,Population Normal (%),[3],98%
same,Population Pyknosed Nuclei (%),[3],10%
same,Population Tubulin-Different-Phenotype (%),[3],25%
same,Total Cell Count,[3],175
same,Population Apoptotic (%),[4],44%
same,Population Fragmented Nuclei (%),[4],8%
same,Population Healthy Nuclei (%),[4],82%
same,Population Hoechst High Intensity Objects (%),[4],14%
same,Population Membrane Permeable-Phenotype (%),[4],25%
same,Population Mitochondria Different-Phenotype (%),[4],10%
same,Population Mitotic Cells (%),[4],55%
same,Population Normal (%),[4],85%
same,Population Pyknosed Nuclei (%),[4],8%
same,Population Tubulin-Different-Phenotype (%),[4],33%
same,Total Cell Count,[4],115
same,Population Apoptotic (%),[5],96%
same,Population Fragmented Nuclei (%),[5],10%
same,Population Hoechst High Intensity Objects (%),[5],7%
same,Population Mitochondria Different-Phenotype (%),[5],96%
same,Population Mitotic Cells (%),[5],3%
same,Population Normal (%),[5],92%
same,Population Pyknosed Nuclei (%),[5],50%
same,Total Cell Count,[5],237
same,Population Apoptotic (%),[6],100%
same,Population Fragmented Nuclei (%),[6],21%
same,Population Healthy Nuclei (%),[6],38%
same,Population Hoechst High Intensity Objects (%),[6],15%
same,Population Membrane Permeable-Phenotype (%),[6],100%
same,Population Mitochondria Different-Phenotype (%),[6],100%
same,Population Mitotic Cells (%),[6],0%
same,Population Normal (%),[6],84%
same,Population Pyknosed Nuclei (%),[6],40%
same,Population Tubulin-Different-Phenotype (%),[6],100%
same,Total Cell Count,[6],127
same,Population Apoptotic (%),[7],42%
same,Population Fragmented Nuclei (%),[7],6%
same,Population Healthy Nuclei (%),[7],82%
same,Population Hoechst High Intensity Objects (%),[7],1%
same,Population Membrane Permeable-Phenotype (%),[7],24%
same,Population Mitochondria Different-Phenotype (%),[7],13%
same,Population Mitotic Cells (%),[7],57%
same,Population Normal (%),[7],98%
same,Population Pyknosed Nuclei (%),[7],11%
same,Population Tubulin-Different-Phenotype (%),[7],18%
same,Total Cell Count,[7],158
same,Population Apoptotic (%),[8],72%
same,Population Fragmented Nuclei (%),[8],7%
same,Population Hoechst High Intensity Objects (%),[8],12%
same,Population Membrane Permeable-Phenotype (%),[8],23%
same,Population Mitochondria Different-Phenotype (%),[8],15%
same,Population Mitotic Cells (%),[8],27%
same,Population Normal (%),[8],87%
same,Population Pyknosed Nuclei (%),[8],9%
same,Population Tubulin-Different-Phenotype (%),[8],22%
same,Total Cell Count,[8],103
CNC(=O)Nc1ccc(-c2nc(N3CC4CCC(C3)O4)c3cnn(C4CCC5(CC4)OCCO5)c3n2)cc1,Population Apoptotic (%),[1],22%
same,Population Fragmented Nuclei (%),[1],24%
same,Population Healthy Nuclei (%),[1],59%
same,Population Hoechst High Intensity Objects (%),[1],13%
same,Population Membrane Permeable-Phenotype (%),[1],5%
same,Population Mitochondria Different-Phenotype (%),[1],11%
same,Population Mitotic Cells (%),[1],77%
same,Population Normal (%),[1],86%
same,Population Pyknosed Nuclei (%),[1],15%
same,Population Tubulin-Different-Phenotype (%),[1],26%
same,Total Cell Count,[1],90
same,Population Apoptotic (%),[2],0%
same,Population Fragmented Nuclei (%),[2],28%
same,Population Healthy Nuclei (%),[2],55%
same,Population Hoechst High Intensity Objects (%),[2],10%
same,Population Mitochondria Different-Phenotype (%),[2],13%
same,Population Mitotic Cells (%),[2],100%
same,Population Normal (%),[2],89%
same,Population Pyknosed Nuclei (%),[2],16%
same,Population Tubulin-Different-Phenotype (%),[2],18%
same,Total Cell Count,[2],54
same,Population Apoptotic (%),[3],40%
same,Population Fragmented Nuclei (%),[3],26%
same,Population Healthy Nuclei (%),[3],31%
same,Population Hoechst High Intensity Objects (%),[3],13%
same,Population Membrane Permeable-Phenotype (%),[3],11%
same,Population Mitochondria Different-Phenotype (%),[3],88%
same,Population Mitotic Cells (%),[3],59%
same,Population Normal (%),[3],87%
same,Population Pyknosed Nuclei (%),[3],42%
same,Population Tubulin-Different-Phenotype (%),[3],96%
same,Total Cell Count,[3],66
same,Population Apoptotic (%),[4],25%
same,Population Fragmented Nuclei (%),[4],13%
same,Population Healthy Nuclei (%),[4],54%
same,Population Hoechst High Intensity Objects (%),[4],6%
same,Population Membrane Permeable-Phenotype (%),[4],36%
same,Population Mitochondria Different-Phenotype (%),[4],75%
same,Population Mitotic Cells (%),[4],75%
same,Population Normal (%),[4],93%
same,Population Pyknosed Nuclei (%),[4],32%
same,Total Cell Count,[4],107
same,Population Apoptotic (%),[5],30%
same,Population Fragmented Nuclei (%),[5],28%
same,Population Healthy Nuclei (%),[5],52%
same,Population Hoechst High Intensity Objects (%),[5],19%
same,Population Membrane Permeable-Phenotype (%),[5],0%
same,Population Mitochondria Different-Phenotype (%),[5],14%
same,Population Mitotic Cells (%),[5],70%
same,Population Normal (%),[5],80%
same,Population Pyknosed Nuclei (%),[5],18%
same,Population Tubulin-Different-Phenotype (%),[5],14%
same,Total Cell Count,[5],98
same,Population Apoptotic (%),[6],25%
same,Population Fragmented Nuclei (%),[6],19%
same,Population Healthy Nuclei (%),[6],64%
same,Population Hoechst High Intensity Objects (%),[6],18%
same,Population Membrane Permeable-Phenotype (%),[6],8%
same,Population Mitochondria Different-Phenotype (%),[6],6%
same,Population Mitotic Cells (%),[6],75%
same,Population Normal (%),[6],81%
same,Population Pyknosed Nuclei (%),[6],16%
same,Population Tubulin-Different-Phenotype (%),[6],23%
same,Total Cell Count,[6],55
same,Population Apoptotic (%),[7],51%
same,Population Fragmented Nuclei (%),[7],25%
same,Population Healthy Nuclei (%),[7],35%
same,Population Hoechst High Intensity Objects (%),[7],10%
same,Population Membrane Permeable-Phenotype (%),[7],10%
same,Population Mitochondria Different-Phenotype (%),[7],89%
same,Population Mitotic Cells (%),[7],48%
same,Population Normal (%),[7],90%
same,Population Pyknosed Nuclei (%),[7],38%
same,Population Tubulin-Different-Phenotype (%),[7],93%
same,Total Cell Count,[7],66
same,Population Apoptotic (%),[8],41%
same,Population Fragmented Nuclei (%),[8],8%
same,Population Healthy Nuclei (%),[8],42%
same,Population Hoechst High Intensity Objects (%),[8],6%
same,Population Membrane Permeable-Phenotype (%),[8],44%
same,Population Mitochondria Different-Phenotype (%),[8],84%
same,Population Mitotic Cells (%),[8],58%
same,Population Normal (%),[8],93%
same,Population Pyknosed Nuclei (%),[8],49%
same,Population Tubulin-Different-Phenotype (%),[8],96%
same,Total Cell Count,[8],90
same,Population Apoptotic (%),[9],50%
same,Population Fragmented Nuclei (%),[9],39%
same,Population Healthy Nuclei (%),[9],49%
same,Population Hoechst High Intensity Objects (%),[9],18%
same,Population Membrane Permeable-Phenotype (%),[9],3%
same,Population Mitochondria Different-Phenotype (%),[9],7%
same,Population Mitotic Cells (%),[9],50%
same,Population Normal (%),[9],81%
same,Population Pyknosed Nuclei (%),[9],11%
same,Population Tubulin-Different-Phenotype (%),[9],19%
same,Total Cell Count,[9],93
same,Population Apoptotic (%),[10],36%
same,Population Fragmented Nuclei (%),[10],14%
same,Population Healthy Nuclei (%),[10],55%
same,Population Hoechst High Intensity Objects (%),[10],14%
same,Population Membrane Permeable-Phenotype (%),[10],5%
same,Population Mitochondria Different-Phenotype (%),[10],14%
same,Population Mitotic Cells (%),[10],63%
same,Population Normal (%),[10],85%
same,Population Pyknosed Nuclei (%),[10],30%
same,Population Tubulin-Different-Phenotype (%),[10],37%
same,Total Cell Count,[10],56
same,Population Apoptotic (%),[11],64%
same,Population Fragmented Nuclei (%),[11],29%
same,Population Healthy Nuclei (%),[11],23%
same,Population Hoechst High Intensity Objects (%),[11],12%
same,Population Membrane Permeable-Phenotype (%),[11],26%
same,Population Mitochondria Different-Phenotype (%),[11],94%
same,Population Mitotic Cells (%),[11],35%
same,Population Normal (%),[11],87%
same,Population Pyknosed Nuclei (%),[11],47%
same,Population Tubulin-Different-Phenotype (%),[11],94%
same,Total Cell Count,[11],65
same,Population Apoptotic (%),[12],43%
same,Population Fragmented Nuclei (%),[12],11%
same,Population Healthy Nuclei (%),[12],29%
same,Population Hoechst High Intensity Objects (%),[12],16%
same,Population Membrane Permeable-Phenotype (%),[12],40%
same,Population Mitochondria Different-Phenotype (%),[12],80%
same,Population Mitotic Cells (%),[12],56%
same,Population Normal (%),[12],83%
same,Population Pyknosed Nuclei (%),[12],58%
same,Population Tubulin-Different-Phenotype (%),[12],93%
same,Total Cell Count,[12],74
